Several values for one entry are separate records, joined by “and”; a condition that tells them apart may be missing. Identical values can stand only once.
What was measured:
[1] = test system: Opioid receptors; mu/kappa/delta; test: Compound was tested for agonist potency against opioid receptor in guinea pig ileal longitudinal muscle expressed as IC50 of morphine divided by the compound; type: functional
[2] = test system: Opioid receptors; mu/kappa/delta; test: Compound was tested for irreversible antagonist activity against opioid receptor in mouse vas deferens expressed as IC50 of DADLE divided by the compound; type: functional, tissue-based
How it was run: (§1)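 Mouse vas deferens incubated 30 min with 200 nM test ligand, then washed thoroughly (20 times). Morphine and DADLE dose-response curves were rerun in the same tissue. Ratio = agonist IC50 after treatment / control IC50 in that tissue. Where the standard agonist gave under 65% response after treatment, an IC20 was estimated from the plotted dose-response curve. Means of three determinations unless otherwise noted.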

Opioid receptor [3] = molecular target: Opioid receptor (Rattus norvegicus, UniProt P33533+P34975+P33535); test: The compound was tested for binding affinity against opioid receptor in rat brain membranes, using [3H]dihydromorphine as the radioligand; type: cell membranes
How it was run: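 Rat forebrain was homogenised in ice-cold 0.05 M Tris-HCl pH 7.4 and washed twice by centrifugation at 4 °C. It was preincubated 10 min at 37 °C, washed again and resuspended at 10 mg/mL. Triplicate tubes held 1 nM [3H]dihydromorphine and at least seven drug concentrations, incubated 40 min at room temperature, then vacuum-filtered. Nonspecific binding was set with 10⁻⁶ M naloxone. Values are mean ± SEM of three experiments.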

[4] = molecular target: T1, Opioid receptors; mu/kappa/delta (Homo sapiens) (UniProt P41145+P41143+P35372); test: Compound was tested for irreversible antagonist activity against opioid receptor in mouse vas deferens expressed as IC50 of morphine divided by the compound (experiment. 2); type: functional, tissue-based; how it was run: as §1
Opioid receptor [5] = molecular target: Opioid receptor (Mus musculus, UniProt P42866+P32300+P33534); test: Compound was tested for agonist activity against opioid receptor in mouse vas deferens preparation; type: functional
[6] = molecular target: T1, Opioid receptors; mu/kappa/delta (Homo sapiens); test: Compound was tested for irreversible antagonist activity against opioid receptor in mouse vas deferens expressed as IC50 of morphine divided by the compound (experiment 1); type: functional, tissue-based; how it was run: as §1
[7] = test system: Opioid receptors; mu/kappa/delta; test: Compound was tested for irreversible antagonist activity against opioid receptor in mouse vas deferens at a concentration of 20 nM expressed as IC50 of morphine divided by the compound; type: functional
[8] = molecular target: T1, Opioid receptors; mu/kappa/delta (Homo sapiens); test: Compound was tested for irreversible antagonist activity against opioid receptor in mouse vas deferens at a concentration of 20 nM, expressed as IC50 of nalorphine divided by the compound; type: functional
[9] = molecular target: T1, Opioid receptors; mu/kappa/delta (Homo sapiens); test: Compound was tested for irreversible antagonist activity against opioid receptor in mouse vas deferens, expressed as IC50 of morphine divided by the compound; type: functional
How it was run: (§2)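 Mouse vas deferens tissue incubated 30 min with test ligand at 200 nM, then washed thoroughly (20 times). Standard agonist (morphine or DADLE) IC50 redetermined and divided by control IC50 from the same tissue (treated/control ratio). Where the agonist gave under 65% response after treatment, an IC20 was estimated from the plotted dose-response curve. Means of three determinations unless otherwise noted.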

[10] = molecular target: T1, Opioid receptors; mu/kappa/delta (Homo sapiens); test: Compound was tested for irreversible antagonist activity against opioid receptor in mouse vas deferens at a concentration of 100 nM, expressed as IC50 of morphine divided by the compound; type: functional
[11] = molecular target: T1, Opioid receptors; mu/kappa/delta (Homo sapiens); test: Compound was tested for irreversible antagonist activity against opioid receptor in mouse vas deferens, expressed as IC50 of DADLE divided by compound; type: functional; how it was run: as §2
[12] = molecular target: T1, Opioid receptors; mu/kappa/delta (Homo sapiens); test: Compound was tested for irreversible antagonist activity against opioid receptor in mouse vas deferens at a concentration of 20 nM, expressed as IC50 of morphine divided by the compound; type: functional
[13] = molecular target: T2, Opioid receptor (Mus musculus) (UniProt P42866+P32300+P33534); test: Compound was tested for irreversible antagonist activity against opioid receptor in mouse vas deferens expressed as IC20 of morphine divided by the compound; type: functional, tissue-based; how it was run: as §1
Mus musculus = species on record: Mus musculus; test: Compound was tested for partial agonism in presence of morphine at conc. of 3 e-5; type: functional
[14] = molecular target: T1, Opioid receptors; mu/kappa/delta (Homo sapiens); test: Compound was tested for irreversible antagonist activity against opioid receptor in mouse vas deferens expressed as IC50 of morphine divided by the compound; type: functional, tissue-based; how it was run: as §1
[15] = molecular target: T1, Opioid receptors; mu/kappa/delta (Homo sapiens); test: Compound was tested for irreversible antagonist activity against opioid receptor in mouse vas deferens at a concentration of 200 nM, expressed as IC50 of nalorphine divided by the compound; type: functional
[16] = molecular target: Opioid receptors; mu and delta (Mus musculus) (UniProt P42866+P32300); test: Irreversible antagonist activity against opioid receptor in mouse vas deferens at 200 nM relative to IC50 of nalorphine; type: functional, tissue-based
[17] = molecular target: T2, Opioid receptor (Mus musculus); test: Compound was tested for agonist activity against opioid receptor in mouse vas deferens preparation at concentration of 1E-7 M; type: functional

T2 sequence (P32300 whole entry, looked up): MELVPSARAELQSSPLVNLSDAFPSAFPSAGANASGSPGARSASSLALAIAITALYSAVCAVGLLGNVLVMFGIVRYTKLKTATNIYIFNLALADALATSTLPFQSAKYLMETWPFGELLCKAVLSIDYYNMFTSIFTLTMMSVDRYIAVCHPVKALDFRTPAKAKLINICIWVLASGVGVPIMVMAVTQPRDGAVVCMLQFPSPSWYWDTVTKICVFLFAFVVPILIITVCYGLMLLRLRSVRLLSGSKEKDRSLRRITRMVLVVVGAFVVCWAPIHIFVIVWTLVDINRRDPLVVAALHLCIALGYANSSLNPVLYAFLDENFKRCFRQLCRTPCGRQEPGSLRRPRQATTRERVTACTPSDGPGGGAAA
T2 sequence (P33534 whole entry, looked up): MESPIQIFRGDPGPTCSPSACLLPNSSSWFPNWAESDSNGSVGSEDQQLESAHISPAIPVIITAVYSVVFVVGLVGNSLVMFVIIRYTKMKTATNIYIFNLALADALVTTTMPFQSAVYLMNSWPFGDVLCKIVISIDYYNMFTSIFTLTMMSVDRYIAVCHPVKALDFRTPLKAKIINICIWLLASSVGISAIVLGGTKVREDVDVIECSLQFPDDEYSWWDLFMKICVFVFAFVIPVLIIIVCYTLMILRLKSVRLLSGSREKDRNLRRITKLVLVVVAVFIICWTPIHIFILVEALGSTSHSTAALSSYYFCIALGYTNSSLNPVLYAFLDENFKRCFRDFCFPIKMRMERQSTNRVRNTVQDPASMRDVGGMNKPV
T2 sequence (P42866 whole entry, looked up): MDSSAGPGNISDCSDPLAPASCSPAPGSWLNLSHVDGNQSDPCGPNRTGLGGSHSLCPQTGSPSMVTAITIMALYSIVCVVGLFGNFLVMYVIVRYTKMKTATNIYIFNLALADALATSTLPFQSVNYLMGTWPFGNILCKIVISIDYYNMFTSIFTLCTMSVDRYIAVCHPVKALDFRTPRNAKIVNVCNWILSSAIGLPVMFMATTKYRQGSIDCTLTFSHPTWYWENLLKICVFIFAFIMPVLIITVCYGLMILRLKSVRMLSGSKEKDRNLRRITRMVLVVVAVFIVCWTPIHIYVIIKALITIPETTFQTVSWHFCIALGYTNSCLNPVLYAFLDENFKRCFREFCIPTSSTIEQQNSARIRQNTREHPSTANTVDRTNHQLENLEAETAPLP
T1 sequence (P35372 whole entry, looked up): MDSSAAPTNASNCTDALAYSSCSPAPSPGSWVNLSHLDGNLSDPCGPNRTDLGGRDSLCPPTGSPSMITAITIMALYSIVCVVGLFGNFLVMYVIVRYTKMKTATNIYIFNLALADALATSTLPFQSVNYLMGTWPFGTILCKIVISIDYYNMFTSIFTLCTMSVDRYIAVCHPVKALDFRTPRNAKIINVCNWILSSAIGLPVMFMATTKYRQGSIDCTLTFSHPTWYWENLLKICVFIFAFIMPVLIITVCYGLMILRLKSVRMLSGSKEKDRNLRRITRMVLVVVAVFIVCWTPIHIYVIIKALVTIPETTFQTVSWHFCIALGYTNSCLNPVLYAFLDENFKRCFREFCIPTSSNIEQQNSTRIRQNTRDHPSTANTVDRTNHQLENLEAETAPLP
T1 sequence (P41143 whole entry, looked up): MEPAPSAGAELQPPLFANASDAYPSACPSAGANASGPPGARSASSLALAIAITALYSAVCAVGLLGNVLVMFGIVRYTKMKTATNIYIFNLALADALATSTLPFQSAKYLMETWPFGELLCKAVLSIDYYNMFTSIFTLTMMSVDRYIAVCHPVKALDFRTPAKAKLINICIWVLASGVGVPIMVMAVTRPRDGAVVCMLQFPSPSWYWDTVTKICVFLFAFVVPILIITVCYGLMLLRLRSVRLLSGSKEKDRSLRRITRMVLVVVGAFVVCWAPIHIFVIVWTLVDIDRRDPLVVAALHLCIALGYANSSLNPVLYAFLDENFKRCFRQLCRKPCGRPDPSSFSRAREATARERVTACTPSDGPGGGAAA
T1 sequence (P41145 whole entry, looked up): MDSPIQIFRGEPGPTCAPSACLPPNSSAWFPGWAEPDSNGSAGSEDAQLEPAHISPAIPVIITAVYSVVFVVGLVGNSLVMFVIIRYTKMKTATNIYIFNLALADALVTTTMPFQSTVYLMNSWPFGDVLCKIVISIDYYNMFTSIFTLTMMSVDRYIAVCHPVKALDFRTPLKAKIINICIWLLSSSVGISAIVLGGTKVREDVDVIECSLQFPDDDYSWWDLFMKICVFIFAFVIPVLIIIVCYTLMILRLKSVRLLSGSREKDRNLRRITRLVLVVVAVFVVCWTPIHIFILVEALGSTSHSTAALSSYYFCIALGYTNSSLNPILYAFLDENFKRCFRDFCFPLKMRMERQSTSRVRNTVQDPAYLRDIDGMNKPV
Sequence of Opioid receptors; mu and delta (Mus musculus) (P32300 whole entry, looked up): as the sequence (P32300 whole entry, looked up) above
Sequence of Opioid receptors; mu and delta (Mus musculus) (P42866 whole entry, looked up): as the sequence (P42866 whole entry, looked up) above

SMILES | Potency ratio [1] | Ratio [2] | IC50 (Opioid receptor [3]) [nM] | Ratio [4] | IC50 (Opioid receptor [5]) [nM] | Ratio [6] | Ratio [7] | Ratio [8] | Ratio [9] | Ratio [10] | Ratio [11] | Ratio [12] | IC20 [13] [nM] | Activity (Mus musculus) [%] | Ratio [14] | Ratio [15] | Ratio [16] | inhibition [17] [%]
O=C(/C=C/C(=O)OCCc1ccccc1)N[C@@H]1CC[C@@]2(O)C3Cc4ccc(O)c5c4C2(CCN3CC2CC2)[C@H]1O5 (some centres not stated) | 10.4 | 3.73 | 0.015 | 24.4 | 70.1 | 64.7 | 4.84 and 2.88 |  |  |  |  |  |  |  |  |  |  | 
COC(=O)/C=C/C(=O)N[C@@H]1CC[C@@]2(O)[C@H]3Cc4ccc(O)c5c4[C@@]2(CCN3CC2CC2)[C@H]1O5 | 5 |  | 1.03 |  | 82 |  |  | 1.2 | 10.6 | 12 | 1.1 | 6 |  |  |  |  |  | 
CCCOC(=O)/C=C/C(=O)N[C@@H]1CC[C@@]2(O)C3Cc4ccc(O)c5c4C2(CCN3CC2CC2)[C@H]1O5 (some centres not stated) | 147 | 1.52 | 1.56 |  | 21 |  | 2.46 and 1.69 |  |  |  |  |  | 200 | 56 |  |  |  | 
CCCCOC(=O)/C=C/C(=O)N[C@@H]1CC[C@@]2(O)C3Cc4ccc(O)c5c4C2(CCN3CC2CC2)[C@H]1O5 (some centres not stated) | 66.1 | 1.75 | 1.65 |  | 7 |  | 5.05 and 4.42 |  |  |  |  |  |  |  | 10 |  |  | 
CCOC(=O)/C=C/C(=O)N[C@@H]1CC[C@@]2(O)C3Cc4ccc(O)c5c4C2(CCN3CC2CC2)[C@H]1O5 (some centres not stated) | 16.1 | 1.24 | 0.64 |  | 13 |  | 1.75 and 2.22 |  |  |  |  |  |  |  | 2.53 | 2.06 | 1.67 | 
O=C(/C=C/C(=O)OCc1ccccc1)N[C@@H]1CC[C@@]2(O)C3Cc4ccc(O)c5c4C2(CCN3CC2CC2)[C@H]1O5 (some centres not stated) | 1.41 | 1.39 | 0.3 |  |  |  | 6.33 and 5.85 |  |  |  |  |  | 400 |  |  |  |  | 57

Source: ChEMBL document CHEMBL1123494, “Irreversible blockage of opioid receptor types by ester homologues of beta-funaltrexamine” (J Med Chem, 1986)
